Laboratory results from publication PMC2216779 (The Journal of General Physiology, 1993).
Values joined by “and” are separate entries in the source; they are usually repeats but may differ in a detail not shown here. Equal entries are not always repeated. Where two headings read alike, the source gives them in different places. One block for each compound: values may come before it.

Key:
[1] = biological target: T1, chloride transport in human red blood cells; capnophorin (band 3 or AE1) (Homo sapiens, UniProt P02730); test: 36Cl- efflux; format: cell-based; conditions: 38C
T1 sequence (P02730 1-911): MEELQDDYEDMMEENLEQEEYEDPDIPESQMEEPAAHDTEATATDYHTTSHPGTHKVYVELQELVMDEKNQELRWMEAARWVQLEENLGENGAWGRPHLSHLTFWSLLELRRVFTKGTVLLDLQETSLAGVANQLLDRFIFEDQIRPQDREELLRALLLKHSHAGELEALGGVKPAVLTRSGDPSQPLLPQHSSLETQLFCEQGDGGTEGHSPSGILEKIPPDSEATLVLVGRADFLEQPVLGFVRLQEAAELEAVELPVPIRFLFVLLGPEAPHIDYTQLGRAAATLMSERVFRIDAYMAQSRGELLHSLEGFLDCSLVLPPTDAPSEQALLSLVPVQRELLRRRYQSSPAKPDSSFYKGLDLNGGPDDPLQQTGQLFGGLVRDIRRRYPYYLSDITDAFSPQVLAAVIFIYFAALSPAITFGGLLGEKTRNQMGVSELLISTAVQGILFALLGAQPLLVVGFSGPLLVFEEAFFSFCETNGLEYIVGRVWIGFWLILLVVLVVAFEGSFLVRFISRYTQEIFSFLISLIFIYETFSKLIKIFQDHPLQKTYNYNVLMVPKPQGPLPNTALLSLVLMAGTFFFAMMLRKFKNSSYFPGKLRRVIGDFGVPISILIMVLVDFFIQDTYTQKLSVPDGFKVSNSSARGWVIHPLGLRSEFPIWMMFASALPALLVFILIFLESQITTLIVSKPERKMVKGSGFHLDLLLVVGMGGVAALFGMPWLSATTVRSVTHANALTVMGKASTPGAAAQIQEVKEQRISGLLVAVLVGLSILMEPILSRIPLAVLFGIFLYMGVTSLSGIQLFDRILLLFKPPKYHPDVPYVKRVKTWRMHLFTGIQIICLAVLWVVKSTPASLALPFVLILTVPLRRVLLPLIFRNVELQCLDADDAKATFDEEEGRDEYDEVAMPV
Outline: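 Fresh heparinized human blood washed four times in medium A (150 mM KCl, 0.5–2 mM KH2PO4, pH 7.2), buffy coat removed. Covalent labelling: ~50% hematocrit, 50 µM DIDS, 38°C, 45 min, then washes in medium A. Cells loaded with 3.7–18.5 kBq 36Cl per ml suspension and packed. Tracer efflux measured at 38°C, pH 7.2, by Millipore-Swinnex filtration or continuous flow tube. Rate constant taken from extracellular radioactivity over time, corrected for trapped isotope.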

[2] = test system: residual chloride transport in DIDS-C human red blood cells; test: 36Cl- efflux in DIDS-C cells; format: cell-based
[3] = test system: chloride conductance of the human red cell membrane; test: Conductance studies of net; format: cell-based; conditions: 16 µM DIDS; calculated from Bennekou and Stampe (1988) data
[4] = test system: chloride conductance of the human red cell membrane; conditions: ref Bennekou and Stampe (1988); cited from earlier work
[5] = test system: band 3 protein, DIDS binding site; conditions: cited from earlier work
[6] = biological target: human erythrocyte anion transporter; conditions: read-out: Dissociation constant of DNDS binding, ref Frohlich (1982), cited from earlier work

Chloride efflux after DIDS binding procedure performed once ([1]; 50 µM DIDS, 45 min, n = 10): 96.3 [SD-+ 8.1] pmol cm-2 s-1
Chloride efflux after DIDS binding procedure performed twice ([1]; 50 µM DIDS, 45 min, n = 10): 94.1 [SD ~ 11.0] pmol cm-2 s-1
Irreversible inhibition of chloride transport by maximum covalent DIDS binding ([1]; DIDS-C cells vs control cells, pH 7.2): 99.8%
Half-time for chloride tracer efflux in DIDS-C cells ([1]; found experimentally): 29 s
SMILES: O=S(=O)(O)c1cc(N=C=S)ccc1C=Cc1ccc(N=C=S)cc1S(=O)(=O)O [DIDS, 4,4'-diisothiocyanostilbene-2,2'-disulfonic acid]
Chloride self-exchange flux in DIDS-C cells ([1]; covalently bound DIDS, pH 7.2, n = 30): 106 pmol cm-2 s-1 and 106 (SD + 17) pmol cm-2 s-1
Chloride flux in DIDS-CR cells ([2]; covalent DIDS + 50 µM DIDS in flux medium, 38C, pH 7.2, n = 15): 0.60 [SD -- 0,16] pmol cm-2 s-1
Reduction of conductive component of chloride efflux [3]: 96.4%
Reduction of conductive component of chloride efflux, fold [3]: 28 times
Inhibition of conductive flow of chloride [4]: ~ 100%
Half-time for irreversible DIDS binding ([5]; 0C, ref Janas et al., 1989): ~ 3 h
Time constant 1/k of irreversible DIDS binding ([5]; 38C, ref Janas et al., 1989): 2.2 rain

SMILES: O=[N+]([O-])c1ccc(C=Cc2ccc([N+](=O)[O-])cc2S(=O)(=O)O)c(S(=O)(=O)O)c1 [DNDS, 4,4'-dinitrostilbene-2,2'-disulfonate]
Kd ([6]; 0C): 84 nM
Kd ([6]; 10C): 86 nM
Kd ([6]; 20C): 90 nM

SMILES: O=S(=O)(O)c1cc(N=C=S)ccc1CCc1ccc(N=C=S)cc1S(=O)(=O)O [H2DIDS, 4,4'-diisothiocyano-dihydrostilbene-2,2'-disulfonic acid]
Rate of binding to the DIDS binding site relative to DIDS ([5]; 0C, ref Shami, Rothstein, and Knauf, 1978): binds much faster than DIDS

SMILES: CC(C)[C@@H]1NC(=O)[C@H](C)OC(=O)[C@@H](C(C)C)NC(=O)[C@@H](C(C)C)OC(=O)[C@H](C(C)C)NC(=O)[C@H](C)OC(=O)[C@@H](C(C)C)NC(=O)[C@@H](C(C)C)OC(=O)[C@H](C(C)C)NC(=O)[C@H](C)OC(=O)[C@@H](C(C)C)NC(=O)[C@@H](C(C)C)OC1=O [valinomycin]
Effect on initial 36Cl influx rate ([2]; valinomycin 1 µM, extracellular chloride < 1 mM): no detectable effect
